We go through five molecules from ChEMBL document CHEMBL3525958 (Drug Metab Dispos, 2013).

Bounds are passed on as bounds.

A word on the bioavailability: it is the share of a dose that reaches the circulation, judged against a reference dose that is usually intravenous. Low values mean poor availability, high ones good availability. One may read the inhibition as the change of the read-out against control, counted positive when it falls. As usually defined, the efflux ratio is the permeability from basolateral to apical divided by that in the opposite direction, in the common usage. The term Papp B→A denotes the apparent permeability from the basolateral to the apical side of a cell layer. Broadly, the Papp A→B is the apparent permeability from the apical to the basolateral side of a cell layer.

Data set [1] in a line: Activity at human P-glycoprotein expressed in pig LLC-PK1 cells assessed as rate of transport at 10 uM after 60 mins by liquid scintillation counting. The note with it: llc-pk1, 1 h. Type of data set: ADME, cell-based. The gist of the method:
(§1)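 Human P-gp-cDNA LLC-PK1 cells and vector-only (mock) cells were cultured on collagen-coated inserts for 7 days. […] Facilitated rate v = IA/(filter area × time), where IA is the net P-gp-dependent pmol transported.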

Data set [2] in a line: Activity at human P-glycoprotein expressed in pig LLC-PK1 cells at […] after 90 mins by liquid scintillation counting. The format is ADME, cell-based.
Data set [3] can be described thus: Activity at human P-glycoprotein expressed in pig LLC-PK1 cells assessed as rate of transport at […] after 90 mins by liquid scintillation counting. Type of data set: ADME, cell-based.
Data set [4] is described as follows: Activity at human P-glycoprotein expressed in pig LLC-PK1 cells at 5 uM after 90 mins by liquid scintillation counting. The format is ADME, cell-based.
Data set [5] can be described thus: Activity at human P-glycoprotein expressed in pig LLC-PK1 cells at 10 uM after 60 mins by liquid scintillation counting. Type of data set: ADME, cell-based. The note with it: llc-pk1, 1 h.
Data set [6] is described as follows: Activity at human P-glycoprotein expressed in pig LLC-PK1 cells at 100 uM after 90 mins by liquid scintillation counting. Type of data set: ADME, cell-based.
Data set [7] can be described thus: Activity at human P-glycoprotein expressed in pig LLC-PK1 cells at 25 uM after 90 mins by liquid scintillation counting. The format is ADME, cell-based.
The nature of data set [8]: Activity at human P-glycoprotein expressed in pig LLC-PK1 cells at 50 uM after 90 mins by liquid scintillation counting. The format is ADME, cell-based.
The nature of data set [9]: Activity at human P-glycoprotein expressed in pig LLC-PK1 cells at 10 uM after 120 mins by liquid scintillation counting. The format is ADME, cell-based. The following applies: llc-pk1, 2 h.
The nature of data set [10]: Activity at human P-glycoprotein expressed in pig LLC-PK1 cells assessed as rate of transport at 10 uM after 120 mins by liquid scintillation counting. The following applies: llc-pk1, 2 h. The format is ADME, cell-based. The gist of the method: as §1
Data set [11] is described as follows: Activity at human P-glycoprotein expressed in pig LLC-PK1 cells at 10 uM after 90 mins by liquid scintillation counting. The format is ADME, cell-based.
Data set [12] can be described thus: Activity at human P-glycoprotein expressed in pig LLC-PK1 cells assessed as rate of transport at 25 uM after 90 mins by liquid scintillation counting. Type of data set: ADME, cell-based. The gist of the method:
as §1

A short description of data set [13]: Activity at human P-glycoprotein expressed in pig LLC-PK1 cells assessed as rate of transport at 50 uM after 90 mins by liquid scintillation counting. The format is ADME, cell-based. The gist of the method: as §1
Data set [14] can be described thus: Activity at human P-glycoprotein expressed in pig LLC-PK1 cells assessed as rate of transport at 100 uM after 90 mins by liquid scintillation counting. The format is ADME, cell-based. The essentials: as §1
Data set [15] can be described thus: Activity at human P-glycoprotein expressed in pig LLC-PK1 cells assessed as rate of transport at 5 uM after 90 mins by liquid scintillation counting. Type of data set: ADME, cell-based. The essentials:
as §1

Data set [16] is described as follows: Activity at human P-glycoprotein expressed in pig LLC-PK1 cells assessed as rate of transport at 10 uM after 90 mins by liquid scintillation counting. Type of data set: ADME, cell-based. The essentials: as §1
Data set [17] in a line: Oral bioavailability in human. Type of data set: ADME, organism-based. The following applies: in vivo.
Data set [18] is described as follows: Ratio of AUC in milk to plasma in lactating rat. The format is ADME. The note with it: female, read-out: Ratio AUC.
Data set [19] can be described thus: Oral bioavailability in rat. The format is ADME, organism-based. The note with it: in vivo.
A short description of data set [20]: Ratio of drug level in brain to blood in po dosed rat. The format is ADME, organism-based.
The nature of data set [21]: Ratio of Cmax in milk to plasma in lactating rat. The format is ADME. The note with it: female.
Data set [22] in a line: Oral bioavailability in dog. The format is ADME, organism-based, Canis lupus familiaris. The note with it: in vivo.
Data set [23] deals with P-gp. Description: Apparent permeability in human Caco2 cells assessed as 50 uM P-gp inhibitor ketoconazole-mediated inhibition of digoxin efflux at 5 uM by liquid scintillation counting. The following applies: Caco-2 cells, with ketoconazole 50 uM. Type of data set: ADME, cell-based. The essentials: (§2)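 Caco-2 monolayers (passages 17–40, 13–22 days post-seeding) were used. Bidirectional transport ran for 2 h at 37°C, shaken at 50 rpm, in HBSS/10 mM HEPES pH 7.4. […] Inhibitors were present in both chambers: ketoconazole or cyclosporin A (20 or 50 µM), Ko134 (1 or 11 µM), or probenecid with the 20 µM runs. Results are % inhibition of efflux ratio.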
In general terms: Caco-2 monolayers are a common model of the intestinal barrier.

For a further data set, the system named is P-glycoprotein (human). Description: Efflux ratio of apparent permeability from basolateral to apical side over apical to basolateral side in pig LLC-PK1 cells expressing human P-glycoprotein at 5 uM by liquid scintillation counting. Type of data set: ADME, cell-based, Sus scrofa.
In data set [24] the test system is BCRP. Kind of data set: Permeability in human Caco2 cells assessed as 11 uM BCRP inhibitor Ko134-mediated inhibition of digoxin at 5 uM by liquid scintillation counting. The following applies: Caco-2, with Ko134 11 uM. Type of data set: ADME, cell-based. The gist of the method:
as §2

A short description of data set [25]: Apparent permeability from basolateral to apical side of human Caco2 cells at 5 uM by liquid scintillation counting. The note with it: Caco-2.
A short description of data set [26]: Apparent permeability from apical to basolateral side of human Caco2 cells at 5 uM by liquid scintillation counting. The following applies: Caco-2.
For data set [27], the system named is P-gp. Description: Apparent permeability in human Caco2 cells assessed as 50 uM P-gp inhibitor cyclosporin A-mediated inhibition of digoxin efflux at 5 uM by liquid scintillation counting. Type of data set: ADME, cell-based. The following applies: Caco-2 cells, with cyclosporin A 50 uM. The gist of the method: as §2
Data set [28] deals with BCRP. Description: in vitro. The note with it: human, Caco-2, with Ko134 11 uM.
Data set [29] relates to BCRP. Description: Efflux ratio of apparent permeability from basolateral to apical side over apical to basolateral side in MDCK2 cells expressing human BCRP at 5 uM by liquid scintillation counting. Type of data set: ADME, cell-based, Canis lupus familiaris, MDCK-II. The note with it: dog. The essentials: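 MDCKII cells, mock or carrying human BCRP cDNA, were cultured 4 days on transwell inserts, with 10 mM sodium butyrate added 24 h before assay. Cells were pre-incubated 10 min in modified Krebs-Henseleit buffer with 5 mM glucose at 37°C. […] Samples were scintillation counted, and efflux ratio = PcB-A/PcA-B.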

Take `COc1ccc(-n2nc(C(N)=O)c3c2C(=O)N(c2ccc(N4CCCC[14C]4=O)cc2)CC3)cc1`: the Drug transport in data set [1] was 471 pmol/cm2/hr; in [3] it was 71 pmol/cm2/hr; in data set [10], 474 pmol/cm2/hr; in data set [12], 1179 pmol/cm2/hr; in [13], 3194 pmol/cm2/hr; in data set [14], 5962 pmol/cm2/hr. Further, the Drug transport in data set [15] is 139 pmol/cm2/hr; in data set [16] it was 360 pmol/cm2/hr. The Intrinsic activity turned out to be 33 pmol in data set [2]; 64 pmol in data set [4]; 146 pmol in [5]; 2772 pmol in data set [6]; 548 pmol in data set [7]; 1485 pmol in [8]. In addition, the Intrinsic activity in data set [9] was 294 pmol; in data set [11] it was 167 pmol.
Regarding `COc1ccc(-n2nc(C(N)=O)c3c2C(=O)N(c2ccc(N4CCCCC4=O)cc2)CC3)cc1` [APIXABAN], the bioavailability is 50% in data set [17], 30% in data set [19] and 70% in data set [22]. Further, the Kp is 30 in [18], below 0.1 in data set [20] and 8 in data set [21].
As for `C[C@H]1O[C@@H](O[C@H]2[C@@H](O)C[C@H](O[C@H]3[C@@H](O)C[C@H](O[C@H]4CC[C@@]5(C)[C@H](CC[C@@H]6[C@@H]5C[C@@H](O)[C@]5(C)[C@@H](C7=CC(=O)OC7)CC[C@]65O)C4)O[C@@H]3C)O[C@@H]2C)C[C@H](O)[C@@H]1O` [DIGOXIN], the inhibition at 5 µM is 100% with P-gp [23], 50% with BCRP [24] and 98% with P-gp [27]. In addition, the efflux ratio at 5 µM with P-glycoprotein (human) is above 7. Moreover, in data set [25], the Papp B→A at 5 µM was found to be 20.5 ×10⁻⁶ cm/s. The Papp A→B at 5 µM in data set [26] amounted to 2.3 ×10⁻⁶ cm/s.
Turning to `O=C1CN(/N=C/c2ccc([N+](=O)[O-])o2)C(=O)N1` [NITROFURANTOIN], the inhibition at 5 µM with BCRP [28] amounted to 78%.
As for `COc1cc2nc(N3CCN(C(=O)c4ccco4)CC3)nc(N)c2cc1OC` [PRAZOSIN], in the data set with BCRP [29], the efflux ratio at 5 µM was found to be 10.
